Measurements reported in ChEMBL document CHEMBL4130539, “Novel ureidopropanamide based N-formyl peptide receptor 2 (FPR2) agonists with potential application for central nervous system disorders characterized by neuroinflammation” (Eur J Med Chem, 2017).
Active and inactive are the calls of the source. The rule behind the calls is not given here.

How the values were obtained:
[1] = target: T1, N-formyl peptide receptor 2 (Homo sapiens, UniProt P25090); assay: Agonist activity at human FPR2 expressed in human HL60 cells assessed as induction of calcium mobilization measured every 5 secs for 240 secs by Fluo-4-AM dye based fluorometric method; assay type: functional, cell-based; details: read-out: EC50
T1 sequence (P25090 whole entry): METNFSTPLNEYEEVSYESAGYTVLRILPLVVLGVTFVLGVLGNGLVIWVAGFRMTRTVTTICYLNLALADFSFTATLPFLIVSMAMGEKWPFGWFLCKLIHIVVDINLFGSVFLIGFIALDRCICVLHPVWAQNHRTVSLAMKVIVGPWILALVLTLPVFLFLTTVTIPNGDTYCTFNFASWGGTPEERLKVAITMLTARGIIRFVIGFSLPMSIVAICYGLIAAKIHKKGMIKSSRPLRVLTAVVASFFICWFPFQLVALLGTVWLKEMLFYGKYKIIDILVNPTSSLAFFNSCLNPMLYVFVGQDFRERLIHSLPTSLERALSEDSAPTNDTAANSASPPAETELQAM

[2] = target: T2, N-formyl peptide receptor 2 (Homo sapiens) (UniProt P25090); assay: Agonist activity at human FPR2 expressed in human HL60 cells assessed as induction of calcium mobilization measured every 5 secs for 240 secs by Fluo-4-AM dye based fluorometric method relative to WKYMVM; assay type: functional, cell-based
T2 sequence (whole entry): T1 sequence (P25090 whole entry)

fMet-Leu-Phe receptor = target: T3, fMet-Leu-Phe receptor (Homo sapiens, UniProt P21462); assay: Agonist activity at human FPR1 expressed in human HL60 cells assessed as induction of calcium mobilization measured every 5 secs for 240 secs by Fluo-4-AM dye based fluorometric method; assay type: functional, cell-based; details: read-out: EC50
T3 sequence (P21462 whole entry): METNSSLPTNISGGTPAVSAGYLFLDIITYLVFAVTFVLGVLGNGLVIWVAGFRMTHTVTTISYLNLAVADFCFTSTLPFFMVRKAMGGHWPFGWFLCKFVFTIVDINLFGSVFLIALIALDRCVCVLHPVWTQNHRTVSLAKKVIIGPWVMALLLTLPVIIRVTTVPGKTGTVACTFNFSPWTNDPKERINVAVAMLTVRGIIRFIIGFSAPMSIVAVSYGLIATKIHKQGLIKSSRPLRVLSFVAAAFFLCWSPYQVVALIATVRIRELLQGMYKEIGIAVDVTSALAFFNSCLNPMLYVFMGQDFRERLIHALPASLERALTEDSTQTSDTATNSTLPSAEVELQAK

[3] = target: T4, fMet-Leu-Phe receptor (Homo sapiens) (UniProt P21462); assay: Agonist activity at human FPR1 expressed in human HL60 cells assessed as induction of calcium mobilization measured every 5 secs for 240 secs by Fluo-4-AM dye based fluorometric method relative to fMLF; assay type: functional, cell-based
T4 sequence (whole entry): T3 sequence (P21462 whole entry)

[4] = target: T1, N-formyl peptide receptor 2; assay: Agonist activity at FPR2 in human neutrophils assessed as induction of calcium mobilization measured every 5 secs for 240 secs by Fluo-4-AM dye based fluorometric method; assay type: functional; details: read-out: EC50
[5] = Metabolic stability in rat liver microsomes assessed as parent compound remaining at 10 uM preincubated for 10 mins followed by NADPH addition measured after 30 mins by liquid chromatographic method; assay type: ADME, microsome; details: 0.5 h
[6] = Half life in rat liver microsomes at 10 uM preincubated for 10 mins followed by NADPH addition by liquid chromatographic method; assay type: ADME, microsome
[7] = Intrinsic clearance in rat liver microsomes at 10 uM preincubated for 10 mins followed by NADPH addition by liquid chromatographic method; assay type: ADME, microsome
Microglia [8] = assay: Cytotoxicity against Sprague-Dawley rat primary microglia cells assessed as cell death at 0.5 to 10 uM after 24 hrs by LDH assay; assay type: cell-based
Microglia [9] = assay: Cytotoxicity against Sprague-Dawley rat primary microglia cells assessed as reduction in cell viability at 0.5 to 10 uM after 24 hrs by MTT assay; assay type: cell-based
Microglia [10] = assay: Cytotoxicity against Sprague-Dawley rat primary microglia cells assessed as cell death at 50 uM after 24 hrs by LDH assay; assay type: cell-based
Microglia [11] = assay: Cytoprotection against LPS-induced cell death in Sprague-Dawley rat primary microglia cells at 1 to 5 uM pretreated for 1 hr followed by LPS stimulation for 24 hrs by LDH assay; assay type: functional, cell-based
Microglia [12] = assay: Cytoprotection against LPS-induced cell death in Sprague-Dawley rat primary microglia cells at 0.5 to 50 uM pretreated for 1 hr followed by LPS stimulation for 24 hrs by MTT assay; assay type: functional, cell-based
Microglia [13] = assay: Proinflammatory activity in Sprague-Dawley rat primary microglia cells assessed as induction of NO level up to 10 uM after 24 hrs by Griess reagent based assay; assay type: cell-based
Procedure, shortened: (§1)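 Rat primary cortical microglia (Sprague-Dawley pups, 1–2 days old, >95% Iba-1/CD11b-positive) given agonist without LPS for 24 h; WRW4 added 30 min before agonist where indicated. Supernatant NO measured with Griess reagent (540 nm, 10 min room temperature); TNF-α and IL-1β by ELISA. Values normalized to vehicle-treated cells (100%).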

Microglia [14] = assay: Proinflammatory activity in Sprague-Dawley rat primary microglia cells assessed as induction of NO level up to 10 uM after 24 hrs in presence of FPR2 antagonist WRW4 by Griess reagent based assay; assay type: cell-based; procedure, shortened: as §1
Microglia [15] = assay: Anti-inflammatory activity in Sprague-Dawley rat primary microglia cells assessed as inhibition of LPS-induced NO level up to 10 uM pretreated for 1 hr followed by LPS stimulation for 24 hrs by Griess reagent based assay; assay type: functional, cell-based
Procedure, shortened: (§2)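 Primary microglia from cortices of 1–2-day-old Sprague-Dawley rats, shaken off mixed cultures at day 9 in vitro, >95% Iba-1/CD11b-positive, used 2 days after plating. Agonist added 1 h before LPS (E. coli 0111:B4, 100 ng/ml) for 24 h; WRW4 given 30 min before agonist where stated. Medium NO by Griess reaction (540 nm); TNF-α and IL-1β by ELISA. Data as % of vehicle-treated control.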

Microglia [16] = assay: Proinflammatory activity in Sprague-Dawley rat primary microglia cells assessed as induction of IL-1beta level up to 10 uM after 24 hrs by ELISA; assay type: cell-based; procedure, shortened: as §1
Microglia [17] = assay: Proinflammatory activity in Sprague-Dawley rat primary microglia cells assessed as induction of TNFalpha level up to 10 uM after 24 hrs by ELISA; assay type: cell-based; procedure, shortened: as §1
Microglia [18] = assay: Proinflammatory activity in Sprague-Dawley rat primary microglia cells assessed as induction of IL-1beta level up to 10 uM after 24 hrs in presence of FPR2 antagonist WRW4 by ELISA; assay type: cell-based; procedure, shortened: as §1
Microglia [19] = assay: Proinflammatory activity in Sprague-Dawley rat primary microglia cells assessed as induction of TNFalpha level up to 10 uM after 24 hrs in presence of FPR2 antagonist WRW4 by ELISA; assay type: cell-based; procedure, shortened: as §1
Microglia [20] = assay: Anti-inflammatory activity in Sprague-Dawley rat primary microglia cells assessed as inhibition of LPS-induced IL-1beta level up to 10 uM pretreated for 1 hr followed by LPS stimulation for 24 hrs by ELISA; assay type: functional, cell-based; procedure, shortened: as §2
Microglia [21] = assay: Anti-inflammatory activity in Sprague-Dawley rat primary microglia cells assessed as inhibition of LPS-induced TNFalpha level up to 10 uM pretreated for 1 hr followed by LPS stimulation for 24 hrs by ELISA; assay type: functional, cell-based; procedure, shortened: as §2
Microglia [22] = assay: Anti-inflammatory activity in Sprague-Dawley rat primary microglia cells assessed as inhibition of LPS-induced IL-1beta level up to 10 uM pretreated for 1 hr followed by LPS stimulation for 24 hrs in presence of FPR2 antagonist WRW4 by ELISA; assay type: functional, cell-based; procedure, shortened: as §2
[23] = Efflux ratio of apparent permeability in hCMEC/D3 cells at 5 to 10 uM after 2 hrs by UV-spectroscopic method; assay type: ADME, cell-based; details: human, hcmec/d3, 2 h
[24] = target: T2, N-formyl peptide receptor 2 (Homo sapiens); assay: Agonist activity at FPR2 in human neutrophils assessed as induction of calcium mobilization measured every 5 secs for 240 secs by Fluo-4-AM dye based fluorometric method relative to fMLF
[25] = target: T1, N-formyl peptide receptor 2; assay: Agonist activity at human FPR2 expressed in human HL60 cells assessed as induction of calcium mobilization; assay type: functional, cell-based
[26] = target: T2, N-formyl peptide receptor 2 (Homo sapiens); assay: Agonist activity at human FPR2 expressed in human HL60 cells assessed as induction of calcium mobilization relative to control; assay type: functional, cell-based
Microglia [27] = assay: Cytotoxicity against Sprague-Dawley rat primary microglia cells assessed as reduction in cell viability at 50 uM after 24 hrs by MTT assay; assay type: cell-based
Microglia [28] = assay: Anti-inflammatory activity in Sprague-Dawley rat primary microglia cells assessed as inhibition of LPS-induced NO level at 5 to 10 uM pretreated for 1 hr followed by LPS stimulation for 24 hrs by Griess reagent based assay; assay type: functional, cell-based; procedure, shortened: as §2
Microglia [29] = assay: Anti-inflammatory activity in Sprague-Dawley rat primary microglia cells assessed as inhibition of LPS-induced NO level up to 10 uM pretreated for 1 hr followed by LPS stimulation for 24 hrs in presence of FPR2 antagonist WRW4 by Griess reagent based assay; assay type: functional, cell-based; procedure, shortened: as §2
Microglia [30] = assay: Anti-inflammatory activity in Sprague-Dawley rat primary microglia cells assessed as inhibition of LPS-induced TNFalpha level up to 10 uM pretreated for 1 hr followed by LPS stimulation for 24 hrs in presence of FPR2 antagonist WRW4 by ELISA; assay type: functional, cell-based; procedure, shortened: as §2

Structure (SMILES) | EC50 [1] | Efficacy [2] | EC50 (fMet-Leu-Phe receptor) | Efficacy [3] | EC50 [4] | Stability [5] | t1/2 [6] | Microsomal intrinsic clearance (CLint) [7] | Activity (Microglia [8]) | Activity (Microglia [9]) | Activity (Microglia [10]) | Activity (Microglia [11]) | Activity (Microglia [12]) | Activity (Microglia [13]) | Activity (Microglia [14]) | Activity (Microglia [16]) | Activity (Microglia [17]) | Activity (Microglia [18]) | Activity (Microglia [19]) | inhibition (Microglia [20]) | further results
O=C(Nc1ccc([N+](=O)[O-])cc1)N[C@H](Cc1cccnc1)C(=O)NCC1(c2ccccc2)CC1 | 2900 nM | 60% | 1500 nM | 145% | 120 nM | 45% | 1.65 h | 7 µL/min/mg | Non-Toxic | Non-Toxic | Toxic | Active | inactive | Non-Toxic | Non-Toxic | Non-Toxic | Non-Toxic | Non-Toxic | Non-Toxic | Active | inhibition (Microglia [15]): inactive; inhibition (Microglia [21]): Active; inhibition (Microglia [22]): inactive; Ratio [23]: 3.7; Efficacy [24]: 90%
O=C(Nc1ccc([N+](=O)[O-])cc1)N[C@@H](Cc1c[nH]c2ccccc12)C(=O)NCC1(c2ccccc2)CC1 | – | – | – | – | – | 11% | – | – | – | – | – | – | – | – | – | – | – | – | – | – | EC50 [25]: 7600 nM; Efficacy [26]: 60%
N#Cc1ccc(C[C@H](NC(=O)Nc2ccc([N+](=O)[O-])cc2)C(=O)NCC2(c3ccccc3)CC2)cc1 | 630 nM | 100% | 2800 nM | 75% | 2500 nM | 56% | 2 h | 5.78 µL/min/mg | Non-Toxic | Non-Toxic | Toxic | Active | inactive | Non-Toxic | Non-Toxic | Non-Toxic | Non-Toxic | Non-Toxic | Non-Toxic | Active | Activity (Microglia [27]): Toxic; inhibition (Microglia [28]): Active; inhibition (Microglia [29]): Active; inhibition (Microglia [21]): Active; inhibition (Microglia [22]): Active; inhibition (Microglia [30]): Active; Ratio [23]: 5.06; Efficacy [24]: 115%
